Most compounds without a hit are left out; they make up all but 1.5% or so of the library.
APJ antagonist: blocks the human apelin receptor APJ | P35414 | CHO-K1 APJ beta-arrestin complementation, luminescence | inhibition, % at 20 µM | 330,000 compounds, 0.32% hits | AID 2521;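 active = inhibition above about 40% at 20 µM, limit read from the data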;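 note: cells challenged with 10 nM apelin-13 agonist together with compound; plate controls were apelin-13 plus DMSO wells for no effect and DMSO wells lacking apelin-13 for full effect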
CXCR6 inh: CXCR6 (human) receptor inhibition | O00574 | CHO-K1 PathHunter CXCR6 beta-arrestin, luminescence | inhibition, % at 20 µM | 360,000 compounds, 0.36% hits | AID 602244; in the data active = inhibition above about 34%, passing the limit was not always enough;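 note: antagonist mode with CXCL16 agonist at 10 nM final; 0% = 10 nM CXCL16 with DMSO and 100% = unstimulated wells without agonist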
Target sequence (O00574 whole entry, looked up): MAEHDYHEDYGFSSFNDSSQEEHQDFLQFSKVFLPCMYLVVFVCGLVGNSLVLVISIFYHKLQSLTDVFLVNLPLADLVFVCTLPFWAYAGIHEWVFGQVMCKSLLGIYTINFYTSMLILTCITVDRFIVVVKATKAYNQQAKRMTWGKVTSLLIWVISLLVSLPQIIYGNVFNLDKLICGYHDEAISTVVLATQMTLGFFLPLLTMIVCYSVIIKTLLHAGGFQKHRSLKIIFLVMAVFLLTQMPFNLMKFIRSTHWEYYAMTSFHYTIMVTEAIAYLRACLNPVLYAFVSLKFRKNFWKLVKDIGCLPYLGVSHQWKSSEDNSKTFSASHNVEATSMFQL
APJ agonist: activates the human apelin receptor APJ; AID 2520; P35414; activation, % at 20 µM; 330,000 compounds, 0.11% hits; CHO-K1 APJ PathHunter beta-arrestin, luminescence; 0% DMSO wells, 100% apelin;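 active = activation more than six SD over the plate average, tested at 20 µM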;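 note: 0% = DMSO alone and 100% = apelin-13 at 10 nM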
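Test system – PathHunter CHO-K1 APJ (AGTRL-1) beta-arrestin reporter cells · Input – 1000 cells/well · Compound – single test compound dose, 20 µM final, 1% DMSO · Times – compound stimulation 90 min at 25 °C, detection 60 min · Technique – beta-gal luminescence · Read-out basis – APJ–arrestin association signal · Control set – negative DMSO alone, positive Apelin-13 at 10 nM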
EBI2 antag: antagonists of human EBI2 receptor; EBI2 beta-arrestin recruitment, luminescence, 7a,25-OHC stimulated; AID 651636; 360,000 compounds, 0.81% hits; P32249; inhibition, % at 5 µM; in the data active = inhibition above about 38%;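 note: enzyme fragment complementation signal reports receptor beta-arrestin coupling in cells; 0% = agonist plus DMSO wells and 100% = wells without agonist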
Target sequence (P32249 whole entry, looked up, the tested form may be a part): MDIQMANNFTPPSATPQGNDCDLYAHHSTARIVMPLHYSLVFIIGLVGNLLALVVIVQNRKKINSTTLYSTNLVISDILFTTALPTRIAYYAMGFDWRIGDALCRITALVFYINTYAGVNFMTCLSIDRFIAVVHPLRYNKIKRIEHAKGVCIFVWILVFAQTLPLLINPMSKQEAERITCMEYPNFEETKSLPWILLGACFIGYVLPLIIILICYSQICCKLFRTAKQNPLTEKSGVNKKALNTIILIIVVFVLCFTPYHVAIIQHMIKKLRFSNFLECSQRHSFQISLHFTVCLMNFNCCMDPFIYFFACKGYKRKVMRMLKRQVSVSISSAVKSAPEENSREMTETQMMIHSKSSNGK
CCR6 antag: CCR6 (human) receptor antagonism. 340,000 compounds, 0.49% hits. inhibition, % at 20 µM. CHO-K1 CCR6 PathHunter beta-arrestin, luminescence, CCL20-stimulated. P51684;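 active = compounds whose inhibition of the agonist-driven luminescence signal at 20 µM reaches about 50%, limit read from the data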;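 note: cells stimulated with CCL20 at 14 nM final; plate controls were DMSO with CCL20 for no effect and DMSO without agonist for full effect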
EBI2 conf: confirmation of human EBI2 receptor antagonists | shares compounds with EBI2 antag | EBI2 beta-arrestin luminescence, 7a,25-OHC antagonism | inhibition, % at 5 µM | 2,400 compounds, 29% hits | AID 651997;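 active = inhibition of at least 50%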
EBI2 ag: activates EBI2, counter-screen for EBI2 antagonists; shares compounds with EBI2 antag; EBI2-expressing cells, agonist mode, luminescence, 60 min; 0% vehicle, 100% 7α,25-dihydroxycholesterol control; activation, % at 5 µM; 2,400 tested, under 10 active; AID 652000;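 active = activation of at least 50%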
bGal cs: inhibits E. coli beta-galactosidase, counter-screen for EBI2 antagonists. shares compounds with EBI2 antag. purified beta-galactosidase, luminescent Galacton Star, 15 min. inhibition, % at 5 µM. 2,400 compounds, 1% hits. AID 652176;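 active = replicate-average signal at least 3 plate SD below neutral wells, shown as high inhibition, flagging enzyme-inhibiting false positives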;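 note: 0% = DMSO wells with enzyme and 100% = wells lacking enzyme; higher means stronger loss of beta-gal luminescence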
Numbers without * were called inactive; x = no result shown; ! = a repeat was not active.

SMILES	APJ antagonist	CXCR6 inh	APJ agonist	EBI2 antag	CCR6 antag	EBI2 conf	EBI2 ag	bGal cs
Cc1cc(C)c(C(=O)COC(=O)C2CCN(c3ccc(C(F)(F)F)cn3)CC2)c(C)c1	5.5	2.0	-4.5	0.5	11.8	x	x	x
O=C(c1cc2cc(Cl)ccc2[nH]1)N1CCN(c2ccccn2)CC1	11.5	-5.8	-1.7	80.1*	-7.1	67.0*	-2.2	-8.4
COc1ccc([C@H]2CC(=O)C=C(c3ccc4c(c3)OCO4)C2)cc1	8.8	-3.6	-3.9	34.7	13.2	x	x	x
CC(OC(=O)CNC(=O)c1ccc2ccccc2c1)C(=O)N(C)C1CCCCC1 (stereo unspecified)	17.5	11.1	-5.2	50.4*	13.7	24.8	-1.1	-10.5
COc1cccc(-c2cnc3c(NC(C)=O)cc(-c4cccc(C(=O)NCCN(C)C)c4)cn23)c1	x	-11.5	x	-0.8	x	x	x	x
Nc1nc(SCc2ccccc2)c2ncn(CCO)c2n1	x	-1.0	x	-0.2	5.6	x	x	x
CCOC(=O)C1=C(C)Nc2sc(C(=O)c3ccc(F)cc3)c(N)c2C1c1ccc(C(=O)OC)cc1 (stereo unspecified)	7.7	2.2	-4.2	36.8*	17.5	23.2	-2.3	-4.5
O=C(CN(C(=O)c1ccc2c(c1)OCCO2)c1ccccc1)NCC1CCCO1 (stereo unspecified)	16.6	-7.0	-1.8	-4.2	1.1	x	x	x
O=C(NCc1ccc2c(c1)OCO2)c1ccc(S(=O)(=O)N2CCOCC2)cc1	2.4	0.3	0.2	1.5	0.1	x	x	x
N#Cc1ccc(C(=O)N2CCN(S(=O)(=O)c3ccc(Br)s3)CC2)cc1	-5.3	-11.5	-3.1	66.3*	1.0	31.9	0.9	8.4
O=C(c1cc2cc(Cl)ccc2[nH]1)N1CCN(c2ccccc2F)CC1	-8.9	0.8	-1.1	85.2*	-10.7	73.1*	0.7	7.4
OCCN1CCN(c2ncnc3sc(-c4ccccc4)cc23)CC1	21.9	3.8	1.1	18.4	-5.9	x	x	x
COc1cccc(CN(C)C(=O)Cc2c[nH]c3ccccc23)c1OC	7.5	4.5	-3.2	6.4	6.7	x	x	x
COc1ccccc1C1CCN(C(=O)c2cnn(-c3ccccc3)c2C)CC1	-0.6	3.5	-1.6	53.7*	5.7	20.3	1.6	7.4
COc1ccccc1N1CCN(C(=O)c2ccoc2C)CC1	-8.7	0.0	-1.8	-6.9	-19.6	x	x	x
COc1ccc(/C=C/C(=O)N2CCN(S(=O)(=O)c3ccccc3Br)CC2)cc1OC	1.1	3.0	1.7	73.8*	7.4	49.4	-1.6	-12.5
COC(=O)C[C@H]1C[C@H]2c3cc(NC(=O)Nc4ccc(F)cc4)ccc3O[C@H]2[C@@H](CO)O1	x	-4.5	x	1.8	x	x	x	x
CC(=O)NC(CC(=O)OCC(=O)N1CCc2ccccc21)c1ccccc1 (stereo unspecified)	-2.4	-0.1	-2.0	2.4	7.7	x	x	x
C=C(C)C1Cc2c(C)nn(-c3cccc4ccccc34)c2C1 (stereo unspecified)	16.6	-3.2	-1.8	31.9*	9.8	41.4	-0.6	7.8
CC(=O)c1cccc(NC(=O)C2(C)Cc3c(-c4ccccc4)ccnc3O2)c1 (stereo unspecified)	x	-2.3	x	3.5	x	x	x	x
CN(c1ccc([N+](=O)[O-])cc1C(=O)Nc1ccccc1)C1CCCCC1	21.9	13.7	-2.1	40.5*	24.7	32.0	-0.2	-13.5
O=C(CN1CCN(C(=O)C2CCN(C(=O)/C=C/c3ccccc3)CC2)CC1)Nc1ccc(F)cc1	x	5.0	x	62.5*	5.8	28.4	0.0	8.2
CCOc1ccccc1N1CCN(C(=O)c2cc3ccccc3cc2OC)CC1	18.3	6.3	-4.7	56.8*	1.8	31.0	0.5	8.5
Cc1ccc(-c2nc3ccc(C)cn3c2Cc2cccc(F)c2)cc1	x	27.5	x	43.0*	x	45.9	-1.7	-13.8
COc1cc(Br)c(/C=C/c2ccc3cccc(O)c3n2)cc1OC	2.7	24.2	-4.0	8.9	48.3	x	x	x
SMILES	APJ antagonist	CXCR6 inh	APJ agonist	EBI2 antag	CCR6 antag	EBI2 conf	EBI2 ag	bGal cs
CC(=O)c1ccc(N2CCN(C(=O)c3cc(-c4ccncc4)nc4ccc(Cl)cc34)CC2)cc1	-30.4	-25.2	18.2	45.2*	-1.7	25.3	1.6	8.1
COc1ccc(C(NC(=O)C2CCN(Cc3ccc(Oc4ccccc4)cc3)CC2)c2ccccc2C)cn1 (stereo unspecified)	x	19.3	x	8.9	x	x	x	x
CN(C)c1ccc2nc3ccc(=O)cc-3sc2c1	x	-1.0	x	-3.5	x	x	x	x
FC(F)(F)c1cccc(NC(=S)NNC(=S)Nc2ccc(Cl)cc2)c1	-0.2	x	-1.7	x	x	x	x	x
CCN(c1ccc(NC(=O)COC(=O)c2ccc(C)s2)cc1)C(C)C	-0.2	3.7	0.9	50.2*	2.6	34.0	0.1	7.0
O=C(CN1C(=O)C2C3C=CC(C3)C2C1=O)OCC(=O)c1ccc(Cl)cc1 (stereo unspecified)	3.3	3.4	9.4	4.4	13.0	x	x	x
Cc1cccc(C)c1NC(=O)CNC(=O)c1c(-c2ccccc2)noc1C	-59.0	-2.9	-1.2	0.4	6.3	x	x	x
CCCN(C)C[C@@H]1OCc2cnnn2CCCC(=O)N([C@H](C)CO)C[C@H]1C	x	-9.0	x	-0.6	x	x	x	x
O=C1CCCC2=C1C1(CCCC1)N=C(Nc1nc3ccccc3o1)N2	x	5.5	x	23.5	x	x	x	x
CCOC(=O)N1CCN(C(=O)/C=C/c2ccc([N+](=O)[O-])cc2)CC1	16.6	-5.9	0.7	80.2*	-6.3	57.7*	0.1	6.8
COc1ccc(C2=NN(C(=O)CSc3nc(=O)n4cc(C)ccc4n3)C(c3ccc(C)cc3)C2)cc1 (stereo unspecified)	22.9	9.2	8.3	63.0*	11.2	29.7	-0.1	8.9
Cc1ccc(-c2nc3ccc(C)cn3c2Cc2cccc(Cl)c2)cc1	x	30.6	x	34.6	x	x	x	x
COc1ccc(C(C(=O)NC(C)(C)C)n2c(=O)c(-c3ccccc3)nc3ccccc32)cc1 (stereo unspecified)	x	x	x	0.4	x	x	x	x
COc1ccc(-c2ccc(-c3nc4ccc(C)cn4c3NC3CCCCC3)cc2OC)cc1	-11.2	15.8	9.2	72.4*	26.2	64.8*!	-0.4	-11.2
Cc1ccc(C2=CC(=O)C[C@H](c3ccc(F)cc3)C2)cc1	8.6	11.5	-3.5	70.3*	25.5	36.5	1.5	6.5
CCOc1ccc(-c2nc(N)ncc2-c2ccc(Cl)cc2)c(O)c1	15.1	-2.0	-4.2	58.8*	-11.1	25.8	0.9	-8.6
O=C(CSc1ccccc1Cl)N1CCC(c2nc3ccccc3s2)CC1	-8.1	-24.0	2.7	13.0	-7.7	x	x	x
CSC(=Nc1ccccc1)C(C#N)c1nc2ccccc2[nH]1 (stereo unspecified)	10.9	8.5	-2.9	57.3*	35.9	46.7	-1.7	-10.8
